Measured values from ChEMBL document CHEMBL1136012, “Synthesis and structure-activity relationships of novel 7-substituted 1,4-dihydro-4-oxo-1-(2-thiazolyl)-1,8-naphthyridine-3-carboxylic acids as antitumor agents. Part 1” (J Med Chem, 2002).
In brackets after ≈: the same amount, converted by molar mass.

Experiments:
P388 [1] = assay: In vitro antitumor activity of compound against P388 leukemia cells at a dose of […] mg/kg; assay type: functional, Mus musculus; design: concentration or dose not given beside the values
P388 [2] = assay: […] antitumor activity of compound against P388 leukemia cells at a dose of 3.13 mg/kg; assay type: functional, Mus musculus
Outline: (§1)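 In vivo study: BDF1 mice received 10^6 P388 leukemia cells ip as diluted ascites fluid. Test compounds were suspended in 0.4% CMC and given ip on days 1 and 5 after implantation, with seven mice per group. The endpoint is T/C% = median survival time of the treated group / median survival time of controls × 100.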

P388 [3] = assay: […] antitumor activity of compound against P388 leukemia cells at a dose of 50 mg/kg; assay type: functional, Mus musculus; outline: as §1
P388 [4] = assay: Cytotoxic activity of compound against Murine P388 Leukemia; assay type: functional, cell-based, Mus musculus; details: Mus musculus, P388; read-out: IC50
Outline: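 Murine P388 cells were cultured in EMEM with 10% FBS, 2 mM glutamine, 50 units/mL penicillin and 50 μg/mL streptomycin. They were seeded at (1–2) × 10^4 cells/mL without preincubation and exposed to varying concentrations for 72 h at 37 °C, 5% CO2. MTT was then added for 4 h, formazan dissolved in DMSO and read at 570/690 nm.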

P388 [5] = assay: […] antitumor activity of compound against P388 leukemia cells at a dose of 6.25 mg/kg; assay type: functional; details: Mus musculus; outline: as §1
P388 [6] = assay: […] antitumor activity f compound against P388 leukemia cells at a dose of […] mg/kg; assay type: functional, Mus musculus
[7] = Cytotoxic activity of compound against AZ-521 stomach human tumor cell line; assay type: functional
Outline: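 AZ-521 cells were grown in EMEM with 10% FBS, 2 mM glutamine and NEAA. They were plated at (1–2) × 10^4 cells/mL and preincubated for 24 h, then treated with a range of concentrations for 72 h at 37 °C, 5% CO2. After a 4 h MTT step, the formazan was dissolved in DMSO and read at 570 nm (reference 690 nm).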

[8] = Cytotoxic activity of compound against SCaBER bladder squamous human tumor cell line; assay type: functional, cell-based
Outline: (§2)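 Cells were kept in EMEM with 10% FBS, 2 mM glutamine, NEAA and 1 mM sodium pyruvate. They were seeded at (1–2) × 10^4 cells/mL and preincubated for 24 h. They were then exposed to graded concentrations for 72 h at 37 °C in 5% CO2. MTT was added for a further 4 h and the formazan dissolved in DMSO, with absorbance at 570/690 nm.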

A-427 = assay: Cytotoxic activity of compound against A-427 lung human tumor cell line; assay type: functional, cell-based; outline: as §2
SK-OV-3 = assay: Cytotoxic activity of compound against SK-OV-3 ovary human tumor cell line; assay type: functional, cell-based; details: SK-OV-3, Female gonad
Outline: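 SK-OV-3 cells were maintained in McCoy's 5A with 15% FBS. After seeding at (1–2) × 10^4 cells/mL and 24 h preincubation, wells received graded concentrations for 72 h at 37 °C, 5% CO2. A 4 h MTT incubation followed, with DMSO solubilization and absorbance at 570/690 nm.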

G-361 = assay: Cytotoxic activity of compound against G-361 melanoma human tumor cell line; assay type: functional, cell-based
Outline: (§3)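 Culture was in McCoy's 5A with 10% FBS. Cells were seeded at (1–2) × 10^4 cells/mL, preincubated for 24 h, then incubated with various concentrations for 72 h at 37 °C under 5% CO2. MTT was added for 4 h and the formazan dissolved in DMSO, with A570 read against 690 nm.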

DNA topoisomerase II = DNA topoisomerase II (Homo sapiens, UniProt P11388+Q02880); assay: Inhibitory activity in a DNA cleavage assay using HeLa DNA topoisomerase II yielding its effective concentration; assay type: protein assay
HT-29 = assay: Cytotoxic activity of compound against HT-29 colon human tumor cell line; assay type: functional, cell-based; outline: as §3

Row | Compound | IC50 (P388 [4]) | also measured
1 | C[C@H]1CN(c2nc3c(cc2F)c(=O)c(C(=O)O)cn3-c2nccs2)C[C@@H]1N.Cl | 0.011 µg/mL | T/C (P388 [1]): 175%; T/C (P388 [2]): 138%; T/C (P388 [3]): 238%
2 | Cl.NC1CCN(c2cc3c(cn2)c(=O)c(C(=O)O)cn3-c2nccs2)C1 (stereo not given) | > 1 µg/mL | 
3 | Cl.NC1CCN(c2nc3c(cc2F)c(=O)c(C(=O)O)cn3Cc2nccs2)C1 (stereo not given) | > 10 µg/mL | 
4 | CISPLATIN |  | T/C (P388 [2]; Mus musculus): 239%; T/C (P388 [5]): 290%
5 | Cl.O=C(O)c1cn(-c2nccs2)c2nc(N3CCC(O)C3)c(F)cc2c1=O (stereo not given) | 0.036 µg/mL | T/C (P388 [6]): 175%; T/C (P388 [2]): 138%; T/C (P388 [3]): 225%
6 | Cl.NC1CCN(c2nc3c(cc2F)c(=O)c(C(=O)O)cn3-c2nccs2)CC1 | 1.63 µg/mL | 
7 | Cl.NC1CCN(c2nc3c(cc2F)c(=O)c(C(=O)O)cn3-c2nncs2)C1 (stereo not given) | 5.5 µg/mL | 
8 | Cc1cnc(-n2cc(C(=O)O)c(=O)c3cc(F)c(N4CCC(N)C4)nc32)s1.Cl (stereo not given) | 0.26 µg/mL | 
9 | CO[C@@H]1CN(c2nc3c(cc2F)c(=O)c(C(=O)O)cn3-c2nccs2)C[C@H]1N.Cl | 0.068 µg/mL | 
10 | COc1ccccc1N1CCN(c2nc3c(cc2F)c(=O)c(C(=O)O)cn3-c2nccs2)CC1.Cl | > 1 µg/mL | 
11 | Cc1nc(-n2cc(C(=O)O)c(=O)c3cc(F)c(N4CCC(N)C4)nc32)sc1C.Cl (stereo not given) | 0.18 µg/mL | 
12 | Cl.NCCNc1nc2c(cc1F)c(=O)c(C(=O)O)cn2-c1nccs1 | > 10 µg/mL | 
13 | Cl.NC1CCN(c2nc3c(cc2F)c(=O)c(C(=O)O)cn3-c2cccs2)C1 (stereo not given) | 1.2 µg/mL | 
14 | Cl.NC1CCN(c2c(F)cc3c(=O)c(C(=O)O)cn(-c4nccs4)c3c2F)C1 (stereo not given) | 55 µg/mL | 
15 | Cl.Cn1nccc1-n1cc(C(=O)O)c(=O)c2cc(F)c(N3CCC(N)C3)nc21 (stereo not given) | > 10 µg/mL | 
16 | COc1cc([C@@H]2c3cc4c(cc3[C@@H](O[C@@H]3O[C@@H]5CO[C@@H](C)O[C@H]5[C@H](O)[C@H]3O)[C@H]3COC(=O)[C@H]23)OCO4)cc(OC)c1O [ETOPOSIDE] | 0.0085 µg/mL (≈ 0.0144 µM) | IC50 [7]: 0.08 µg/mL (≈ 0.136 µM); IC50 [8]: 0.31 µg/mL (≈ 0.527 µM); T/C (P388 [1]): 250%; IC50 (A-427): 0.095 µg/mL (≈ 0.161 µM); IC50 (SK-OV-3): 0.95 µg/mL (≈ 1.61 µM); IC50 (G-361): 0.28 µg/mL (≈ 0.476 µM); T/C (P388 [2]): 175%; T/C (P388 [3]): >375%
17 | Cl.O=C(O)c1cn(-c2nccs2)c2nc(O)c(F)cc2c1=O | > 10 µg/mL | 
18 | Cl.NC1CCN(c2nc3c(cc2F)c(=O)c(C(=O)O)cn3-c2ccccc2)C1 (stereo not given) | 2.4 µg/mL | 
19 | Cl.NCCSc1nc2c(cc1F)c(=O)c(C(=O)O)cn2-c1nccs1 | > 10 µg/mL | 
20 | Cl.N[C@H]1CN(c2nc3c(cc2F)c(=O)c(C(=O)O)cn3-c2nccs2)C[C@@H]1O | 2.09 µg/mL | 
21 | Cl.NCC1CCN(c2nc3c(cc2F)c(=O)c(C(=O)O)cn3-c2nccs2)C1 (stereo not given) | 0.101 µg/mL | 
22 | CN1CC=C2CN(c3nc4c(cc3F)c(=O)c(C(=O)O)cn4-c3nccs3)CC21.Cl (stereo not given) | 0.038 µg/mL | 
23 | Cl.NC1CCN(c2nc3c(cc2F)c(=O)c(C(=O)O)cn3-c2ccccn2)C1 (stereo not given) | > 10 µg/mL | 
24 | Cl.NC1CCN(c2nc3c(cc2F)c(=O)c(C(=O)O)cn3-c2nccs2)C1 (stereo not given) | 0.021 µg/mL | IC50 (DNA topoisomerase II): > 200 µg/mL; IC50 [7]: 0.35 µg/mL; IC50 [8]: 0.34 µg/mL; T/C (P388 [1]): 213%; IC50 (A-427): 0.22 µg/mL; IC50 (SK-OV-3): 0.93 µg/mL; IC50 (G-361): 0.39 µg/mL; IC50 (HT-29): 1.2 µg/mL; T/C (P388 [2]): 150%; T/C (P388 [3]): >375%
25 | Cl.N[C@H]1CCN(c2nc3c(cc2F)c(=O)c(C(=O)O)cn3-c2nccs2)C1 | 0.028 µg/mL | 
26 | Cl.NC1CCN(c2ncc3c(=O)c(C(=O)O)cn(-c4nccs4)c3n2)C1 (stereo not given) | 0.047 µg/mL | 
27 | Cl.NC1CCN(c2nc3c(cc2F)c(=O)c(C(=O)O)cn3-c2ccc(F)cc2)C1 (stereo not given) | 2.1 µg/mL | 
28 | COc1cnc(-n2cc(C(=O)O)c(=O)c3cc(F)c(N4CCC(N)C4)nc32)s1.Cl (stereo not given) | 0.35 µg/mL | 
29 | Cl.O=C(O)c1cn(-c2nccs2)c2nc(N3CCCC3)c(F)cc2c1=O | 0.08 µg/mL | 
30 | Cl.O=C(O)c1cn(-c2nccs2)c2nc(N3CC4NCCOC4C3)c(F)cc2c1=O (stereo not given) | > 1 µg/mL | 
